The target in assay [1] is T1, Muscarinic acetylcholine receptor M2 (Sus scrofa, UniProt P06199).
T1 sequence (P06199 whole entry): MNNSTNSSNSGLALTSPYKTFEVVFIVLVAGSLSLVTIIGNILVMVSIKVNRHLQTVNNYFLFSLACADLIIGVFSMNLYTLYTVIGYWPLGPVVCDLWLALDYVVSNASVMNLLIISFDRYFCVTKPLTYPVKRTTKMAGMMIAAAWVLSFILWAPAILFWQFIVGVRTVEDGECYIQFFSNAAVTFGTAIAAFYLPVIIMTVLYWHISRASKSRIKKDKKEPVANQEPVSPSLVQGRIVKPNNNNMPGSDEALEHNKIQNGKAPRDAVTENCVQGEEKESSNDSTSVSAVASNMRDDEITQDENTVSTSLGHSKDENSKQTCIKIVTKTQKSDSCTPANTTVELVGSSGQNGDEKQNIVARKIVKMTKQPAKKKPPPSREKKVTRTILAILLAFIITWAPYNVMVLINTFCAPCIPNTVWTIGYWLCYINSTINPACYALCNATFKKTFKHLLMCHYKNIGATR
Nature of the assay: Displacement of [3H]NMS from pig muscarinic M2 receptor after 120 mins by liquid scintillation counting. Background: Loss of bound radioactivity is the signal in a displacement assay; it reports binding, not function.

Assay [2] in a line: Displacement of [3H]epibatidine from Torpedo californica muscle-type nAChR after 90 mins by liquid scintillation counting. It counts as tissue-based, Tetronarce californica. The essentials:
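Torpedo californica electric organ membranes, homogenised and washed in HSS, 60−70 μg per sample. Incubated with (±)-[3H]epibatidine for 90 min at 22 °C; (−)-nicotine defined nonspecific binding. Filtered through PEI-soaked GF/B filters and counted by scintillation. […] Mean ± SEM of 3–5 experiments.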

In assay [3] the target is T2, Neuronal acetylcholine receptor subunit alpha-7 (Homo sapiens, UniProt P36544). The assay can be described thus: Ratio of toxiferine-I IC50 to compound IC50 for human alpha7 nAChR expressed in GH3 cells by Ca2+/Fluo-4 assay. In kind it is cell-based.
In assay [4] the target is T2, Neuronal acetylcholine receptor subunit alpha-7. Nature of the assay: Antagonist activity at human alpha7 nAChR expressed in GH3 cells by Ca2+/Fluo-4 assay. It counts as cell-based.

Where only a bound is given, the exact number is not on record here.

T2 sequence (P36544 whole entry): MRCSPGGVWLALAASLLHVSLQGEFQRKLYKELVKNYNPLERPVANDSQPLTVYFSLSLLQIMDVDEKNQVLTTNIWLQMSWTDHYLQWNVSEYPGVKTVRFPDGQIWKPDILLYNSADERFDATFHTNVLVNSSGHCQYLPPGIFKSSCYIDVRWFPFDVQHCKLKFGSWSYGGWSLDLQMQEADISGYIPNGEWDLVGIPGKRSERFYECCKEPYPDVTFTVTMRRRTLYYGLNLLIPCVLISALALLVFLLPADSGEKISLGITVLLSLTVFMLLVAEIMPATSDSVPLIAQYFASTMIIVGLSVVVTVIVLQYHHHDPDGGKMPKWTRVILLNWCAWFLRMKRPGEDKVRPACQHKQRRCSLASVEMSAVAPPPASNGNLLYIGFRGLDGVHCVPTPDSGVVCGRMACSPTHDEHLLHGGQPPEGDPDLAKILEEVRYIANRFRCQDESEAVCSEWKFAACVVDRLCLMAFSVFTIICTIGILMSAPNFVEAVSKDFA

Take `C=CC[N+]12CC[C@@]34c5ccccc5N5/C=C6/[C@H]7C[C@H]8[C@@]9(CC[N+]8(CC=C)C[C@H]7CC)c7ccccc7N(/C=C(/[C@@H](C[C@@H]31)[C@H](CC)C2)[C@H]54)[C@@H]69` (some centres not stated): the EC50 – broadly, the concentration needed to bring the measured effect to its halfway point – in assay [1] is 0.036 µM. In assay [2], the Ki (as a rule, the equilibrium dissociation constant of an inhibitor or competing ligand from its target) came out at 0.0751 µM.
As for `C=CC[N+]12CC[C@@]34c5ccccc5N5[C@@H]6OC=C7C[N+]8(CC=C)CC[C@]9%10c%11ccccc%11N([C@@H]%11OCC=C(C1)[C@H](C[C@@H]32)[C@@H]%11[C@H]54)[C@H]9[C@H]6[C@H]7C[C@@H]%108` (some centres not stated), the EC50 in assay [1] worked out at 0.011 µM. Also, the affinity in assay [2], expressed as Ki, was 1.5 µM.
Taken in the same sequence, the figures for `C=CC[N@@+]12CC[C@@]34c5ccccc5N5/C=C6/[C@H]7C[C@H]8[C@@]9(CC[N@@+]8(CC=C)C/C7=C/CO)c7ccccc7N(/C=C(/[C@@H](C[C@@H]31)/C(=C\CO)C2)[C@H]54)[C@@H]69` [ALCURONIUM] were 0.002 µM and 0.234 µM.
As for `CC[C@@H]1C[N+]2(C)CC[C@@]34c5ccccc5N5/C=C6/[C@H]7C[C@H]8[C@@]9(CC[N+]8(C)C[C@H]7CCO)c7ccccc7N(/C=C(/[C@H]1C[C@@H]32)[C@H]54)[C@@H]69` (some centres not stated), the EC50 in assay [1] was found to be 0.32 µM. Besides, the Ratio IC50 in assay [3] was 10. In addition, the figures for the IC50 in assay [4] (read-out: IC50) and in assay [4] (read-out: pIC50 (converted)) were 0.59 µM and 0.603 µM, respectively. The compound further returned a Ki in assay [2] of 0.455 µM.
Turning to `C=CC[N+]12CC[C@@]34c5ccccc5N5/C=C6/[C@H]7C[C@H]8[C@@]9(CC[N+]8(CC=C)C[C@H]7CCO)c7ccccc7N(/C=C(/[C@@H](C[C@@H]31)[C@H](CC)C2)[C@H]54)[C@@H]69` (some centres not stated), the EC50 in assay [1] is 0.012 µM. The IC50 is 3.1 µM in assay [4] (read-out: IC50) and 3.16 µM in assay [4] (read-out: pIC50 (converted)). Also, the affinity in assay [2], expressed as Ki, was 0.25 µM.
In assay [1], `CC[C@@H]1CN2CC[C@@]34c5ccccc5N5/C=C6/[C@H]7C[C@@H]8N(CC[C@@]89c8ccccc8N(/C=C(/[C@H]1C[C@H]23)[C@H]54)[C@@H]69)C[C@H]7CC` returned an EC50 of 0.5 µM. Also, the IC50 in assay [4] (read-out: IC50) is 3.3 µM; in assay [4] (read-out: pIC50 (converted)), 3.31 µM. Besides, the Ki in assay [2] is 0.669 µM.
Turning to `C[N+]12CC[C@@]34c5ccccc5N5[C@@H]6OC=C7C[N+]8(C)CC[C@]9%10c%11ccccc%11N([C@@H]%11OCC=C(C1)[C@H](C[C@@H]32)[C@@H]%11[C@H]54)[C@H]9[C@H]6[C@H]7C[C@@H]%108` (some centres not stated), in assay [1], the EC50 was 0.008 µM. Further, the inhibitory constant (Ki) in assay [2] came out at 5.2 µM.
In assay [1], `CC[C@@H]1C[N+]2(Cc3ccc([N+](=O)[O-])cc3)CC[C@@]34c5ccccc5N5/C=C6/[C@H]7C[C@H]8[C@@]9(CC[N+]8(Cc8ccc([N+](=O)[O-])cc8)C[C@H]7CC)c7ccccc7N(/C=C(/[C@H]1C[C@@H]32)[C@H]54)[C@@H]69` (some centres not stated) gave a concentration for a half-maximal effect (EC50) of 0.049 µM. Also, the values for the IC50 in assay [4] (read-out: IC50) and in assay [4] (read-out: pIC50 (converted)) were 21 µM and 21.4 µM, respectively. The same compound displayed a Ki in assay [2] of 0.0819 µM.
Taken in the same sequence, the figures for `CC[C@@H]1CN2CC[C@@]34c5ccccc5N5/C=C6/[C@H]7C[C@@H]8N(CC[C@@]89c8ccccc8N(/C=C(/[C@H]1C[C@H]23)[C@H]54)[C@@H]69)C[C@H]7CCO` were 0.41 µM, 2.2 µM, 2.34 µM and 0.39 µM.
With `CC[C@@H]1C[N+]2(C)CC[C@@]34c5ccccc5N5/C=C6/[C@H]7C[C@H]8[C@@]9(CC[N+]8(C)C[C@H]7CC)c7ccccc7N(/C=C(/[C@H]1C[C@@H]32)[C@H]54)[C@@H]69` (some centres not stated), in assay [1], the EC50 was 0.26 µM. Besides, in assay [3], the Ratio IC50 was determined as 10. The IC50 in assay [4] (read-out: IC50) was 0.82 µM; in assay [4] (read-out: pIC50 (converted)), 0.813 µM. Besides, in assay [2], the Ki was found to be 0.15 µM.
As for `CC[C@@H]1C[N+]2(Cc3ccc([N+](=O)[O-])cc3)CC[C@@]34c5ccccc5N5/C=C6/[C@H]7C[C@H]8[C@@]9(CC[N+]8(Cc8ccc([N+](=O)[O-])cc8)C[C@H]7CCO)c7ccccc7N(/C=C(/[C@H]1C[C@@H]32)[C@H]54)[C@@H]69` (some centres not stated), it took 0.032 µM to reach a half-maximal effect in assay [1] (EC50). Besides, the IC50 in assay [4] (read-out: IC50) was 4.2 µM; in assay [4] (read-out: pIC50 (converted)), 4.17 µM. This compound returned a Ki in assay [2] of 0.29 µM.
Consider `C[N+]12CC[C@@]34c5ccccc5N5/C=C6/[C@H]7C[C@H]8[C@@]9(CC[N+]8(C)C/C7=C/CO)c7ccccc7N(/C=C(/[C@@H](C[C@@H]31)/C(=C\CO)C2)[C@H]54)[C@@H]69` (some centres not stated), for which, in assay [1], a half-maximal response (EC50) required 0.096 µM. This compound also had a Ki in assay [2] of 0.014 µM.
The matching figures for `C1=C2CN3CC[C@]45c6ccccc6N6[C@@H]7OCC=C8CN9CC[C@]%10%11c%12ccccc%12N([C@H](OC1)[C@@H]([C@H]64)[C@H]2C[C@H]35)[C@H]%10[C@H]7[C@H]8C[C@H]9%11` [CARACURINE V]: 0.436 µM and more than 100 µM.

For the origin of these results see ChEMBL document CHEMBL3352208, “Semisynthetic analogues of toxiferine I and their pharmacological properties at α7 nAChRs, muscle-type nAChRs, and the allosteric binding site of muscarinic M2 receptors” (J Nat Prod, 2014).
